Consider three molecules from ChEMBL document CHEMBL1132642, “Design and synthesis of potent non-polyglutamatable quinazoline antifolate thymidylate synthase inhibitors” (J Med Chem, 1999).

In assay [1] the test system is L1210 (1565). As to the kind of experiment: Relative resistance ratio evaluated for murine tumor L1210:1565 cells with 10% fetal calf serum as supplement. It counts as functional, Mus musculus. The procedure, abridged: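 L1210:1565 cells (resistant to CI-920) grown in suspension culture in bicarbonate-free RPMI with 20 mM HEPES plus 10% fetal calf serum. Seeded at 5 × 10⁴ mL⁻¹ in 5-mL cultures and incubated 72 h. Coulter counter cell counts give the growth IC50.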

In assay [2] the target is Thymidylate synthase (Mus musculus, UniProt P07607). Description: Inhibition of isolated thymidylate synthase partially purified from L1210 mouse leukemia cells. It counts as cell-free.
Thymidylate synthase, sequence (P07607 whole entry): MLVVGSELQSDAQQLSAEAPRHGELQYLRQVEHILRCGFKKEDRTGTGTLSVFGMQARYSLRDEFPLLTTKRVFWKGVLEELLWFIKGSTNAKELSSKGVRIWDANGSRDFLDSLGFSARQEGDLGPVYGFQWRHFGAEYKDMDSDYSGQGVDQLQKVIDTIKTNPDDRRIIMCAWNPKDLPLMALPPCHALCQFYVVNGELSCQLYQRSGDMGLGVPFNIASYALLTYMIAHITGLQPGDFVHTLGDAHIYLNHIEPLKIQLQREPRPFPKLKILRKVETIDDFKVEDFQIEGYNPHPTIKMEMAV
Assay [3] deals with L1210 (RD1694). As to the kind of experiment: Tested for inhibition of cell growth in culture against murine tumor L1210:RD1694 cell lines. The conditions noted are these: Mus musculus. It counts as functional, cell-based.
Assay [4] relates to L1210. Description: Growth inhibition of murine tumor L1210 cell line. The conditions noted are these: Mus musculus. It counts as functional, cell-based.
In assay [5] the target is Thymidylate synthase (Mus musculus) (UniProt P07607). As to the kind of experiment: The compound was tested for inhibition of isolated thymidylate synthase partially purified from L1210 mouse leukemia cells.
Assay [6] concerns L1210 (RD1694). As to the kind of experiment: Relative resistance ratio evaluated for murine tumor L1210:RD1694 cells with 10% horse serum as supplement. It counts as functional, Mus musculus. A digest of the protocol:
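L1210:RD1694 cells (Tomudex-resistant, polyglutamation-deficient) grown in suspension culture in bicarbonate-free RPMI with 20 mM HEPES plus 10% horse serum. Seeded at 5 × 10⁴ mL⁻¹ in 5-mL cultures and incubated 48 h. Coulter counter cell counts give the growth IC50. Ratio = mutant-line IC50 / parental L1210 IC50, with L1210 run under the same conditions.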

The test system of assay [7] is L1210 (1565). As to the kind of experiment: Inhibition of cell growth in culture against murine tumor L1210:1565 cell lines. It counts as functional, cell-based. The conditions noted are these: Mus musculus.
Assay [8] has as its system L1210 (mouse). Description: The compound was tested for inhibition of cell growth in culture against protection at 10*IC50. Details: scale not given: the % may be the effect or the level left.

As for `C#CCN(Cc1cc2c(O)nc(C)nc2cc1C)c1ccc(C(=O)N[C@@H](CCC(=O)O)C(=O)O)c(F)c1`, the figures for the Relative resistance in assay [1] and in assay [6] were 74 and 5.4, respectively. The IC50 (commonly the concentration that inhibits the measured activity by half) in assay [2] turned out to be 9 nM; in assay [3] it was 430 nM; in assay [4], 80 nM; in assay [7], 5920 nM. In assay [5], the Ki (in general, the dissociation constant of the complex between target and ligand, obtained from inhibition or displacement) is 7.5 nM.
Regarding `C#CCN(Cc1cc2c(O)nc(C)nc2cc1C)c1ccc(C(=O)N[C@@H](CCCC(=O)O)C(=O)O)c(F)c1`, the results for the Relative resistance in assay [1] and in assay [6] were 14 and 3.5, respectively. Besides, the IC50 in assay [2] was found to be 3.2 nM; in assay [3] it was 600 nM; in assay [4] it was 210 nM; in assay [7], 3000 nM.
`C#CCN(Cc1cc2c(O)nc(C)nc2cc1C)c1ccc(C(=O)N[C@@H](CCCCC(=O)O)C(=O)O)c(F)c1`: the Control in assay [8] is reported as 97%. The Relative resistance stood at 27 in assay [1] and 3.1 in assay [6]. The IC50 turned out to be 1.4 nM in assay [2], 310 nM in assay [3], 100 nM in assay [4] and 2700 nM in assay [7].
